# Measured values: ChEMBL document CHEMBL2429837, “Identification of cryptotanshinone as an inhibitor of oncogenic protein tyrosine phosphatase SHP2 (PTPN11)” (J Med Chem, 2013)
# pIC50: −log10 of the molar value.
# Legend:
# [1] = molecular target: T1, Tyrosine-protein phosphatase non-receptor type 2 (Homo sapiens, UniProt P17706); assay: Inhibition of GST-tagged TC-PTP (unknown origin) using phospho-EGFR Asp-Ala-Asp-Glu-Tyr[PO3H2]-Leu-Ile-Pro-Gln-Gln-Gly as substrate preincubated for 30 mins before substrate addition measured after 30 mins by phosphatase activity assay
# T1 sequence (P17706 whole entry): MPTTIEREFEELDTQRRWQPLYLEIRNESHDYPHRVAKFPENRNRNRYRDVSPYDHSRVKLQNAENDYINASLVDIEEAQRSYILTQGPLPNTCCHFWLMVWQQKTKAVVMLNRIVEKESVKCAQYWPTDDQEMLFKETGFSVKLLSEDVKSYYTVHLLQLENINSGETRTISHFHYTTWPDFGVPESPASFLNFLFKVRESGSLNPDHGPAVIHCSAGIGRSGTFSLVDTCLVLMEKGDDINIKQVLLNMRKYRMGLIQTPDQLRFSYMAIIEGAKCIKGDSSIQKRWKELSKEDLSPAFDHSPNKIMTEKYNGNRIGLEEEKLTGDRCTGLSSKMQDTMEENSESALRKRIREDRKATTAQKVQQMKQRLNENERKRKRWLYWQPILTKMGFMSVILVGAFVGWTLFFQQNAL
# Method in brief: (§1)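 In-house SHP1 or purchased GST-CD45 cytoplasmic domain, GST-LAR, GST-TC-PTP preincubated with compound (6 concentrations) in 25 mM Tris-HCl pH 7.4, 50 mM NaCl, 5 mM DTT, 2.5 mM EDTA, room temperature 30 min. Phospho-EGFR pTyr1018 peptide added to 0.2 mM final, 30°C 30 min; released phosphate by Malachite Green, OD620. Three independent experiments.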
# [2] = molecular target: T2, Tyrosine-protein phosphatase non-receptor type 9 (Homo sapiens, UniProt P43378); assay: Inhibition of GST-tagged MEG2 (unknown origin) using phospho-EGFR Asp-Ala-Asp-Glu-Tyr[PO3H2]-Leu-Ile-Pro-Gln-Gln-Gly as substrate preincubated for 30 mins before substrate addition measured after 30 mins by phosphatase activity assay
# T2 sequence (P43378 whole entry): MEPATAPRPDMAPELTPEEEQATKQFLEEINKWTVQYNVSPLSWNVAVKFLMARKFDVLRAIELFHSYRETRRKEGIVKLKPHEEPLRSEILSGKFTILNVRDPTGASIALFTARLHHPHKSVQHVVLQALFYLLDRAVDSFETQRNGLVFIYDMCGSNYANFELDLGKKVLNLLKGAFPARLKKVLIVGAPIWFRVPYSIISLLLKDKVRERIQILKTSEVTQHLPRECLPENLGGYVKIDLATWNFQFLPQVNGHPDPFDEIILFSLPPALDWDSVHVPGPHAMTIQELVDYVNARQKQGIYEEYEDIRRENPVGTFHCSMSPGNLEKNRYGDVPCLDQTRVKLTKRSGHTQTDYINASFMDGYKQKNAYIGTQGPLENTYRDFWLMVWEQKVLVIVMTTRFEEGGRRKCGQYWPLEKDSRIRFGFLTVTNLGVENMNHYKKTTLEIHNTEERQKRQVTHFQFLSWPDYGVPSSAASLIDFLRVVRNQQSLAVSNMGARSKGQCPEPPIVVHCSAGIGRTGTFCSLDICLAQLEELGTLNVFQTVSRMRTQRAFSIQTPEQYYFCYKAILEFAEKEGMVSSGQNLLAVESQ
# Method in brief: (§2)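 GST-fusion phosphatase, purified in-house or commercial (MEG2 purchased). Enzyme and compound preincubated 30 min at room temperature in 25 mM Tris-HCl pH 7.4, 50 mM NaCl, 5 mM DTT, 2.5 mM EDTA. EGFR pTyr1018 peptide then added to 0.2 mM final and incubated 30 min at 30°C. Released phosphate read with Malachite Green at OD620 after 10 min. IC50 from 6 concentrations, three independent experiments.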
# [3] = molecular target: Receptor-type tyrosine-protein phosphatase F (Homo sapiens, UniProt P10586); assay: Inhibition of GST-tagged LAR (unknown origin) using phospho-EGFR Asp-Ala-Asp-Glu-Tyr[PO3H2]-Leu-Ile-Pro-Gln-Gln-Gly as substrate preincubated for 30 mins before substrate addition measured after 30 mins by phosphatase activity assay; method in brief: as §1
# [4] = molecular target: T3, Receptor-type tyrosine-protein phosphatase C (Homo sapiens, UniProt P08575); assay: Inhibition of GST-tagged CD45 (unknown origin) using phospho-EGFR Asp-Ala-Asp-Glu-Tyr[PO3H2]-Leu-Ile-Pro-Gln-Gln-Gly as substrate preincubated for 30 mins before substrate addition measured after 30 mins by phosphatase activity assay; method in brief: as §1
# T3 sequence (P08575 whole entry): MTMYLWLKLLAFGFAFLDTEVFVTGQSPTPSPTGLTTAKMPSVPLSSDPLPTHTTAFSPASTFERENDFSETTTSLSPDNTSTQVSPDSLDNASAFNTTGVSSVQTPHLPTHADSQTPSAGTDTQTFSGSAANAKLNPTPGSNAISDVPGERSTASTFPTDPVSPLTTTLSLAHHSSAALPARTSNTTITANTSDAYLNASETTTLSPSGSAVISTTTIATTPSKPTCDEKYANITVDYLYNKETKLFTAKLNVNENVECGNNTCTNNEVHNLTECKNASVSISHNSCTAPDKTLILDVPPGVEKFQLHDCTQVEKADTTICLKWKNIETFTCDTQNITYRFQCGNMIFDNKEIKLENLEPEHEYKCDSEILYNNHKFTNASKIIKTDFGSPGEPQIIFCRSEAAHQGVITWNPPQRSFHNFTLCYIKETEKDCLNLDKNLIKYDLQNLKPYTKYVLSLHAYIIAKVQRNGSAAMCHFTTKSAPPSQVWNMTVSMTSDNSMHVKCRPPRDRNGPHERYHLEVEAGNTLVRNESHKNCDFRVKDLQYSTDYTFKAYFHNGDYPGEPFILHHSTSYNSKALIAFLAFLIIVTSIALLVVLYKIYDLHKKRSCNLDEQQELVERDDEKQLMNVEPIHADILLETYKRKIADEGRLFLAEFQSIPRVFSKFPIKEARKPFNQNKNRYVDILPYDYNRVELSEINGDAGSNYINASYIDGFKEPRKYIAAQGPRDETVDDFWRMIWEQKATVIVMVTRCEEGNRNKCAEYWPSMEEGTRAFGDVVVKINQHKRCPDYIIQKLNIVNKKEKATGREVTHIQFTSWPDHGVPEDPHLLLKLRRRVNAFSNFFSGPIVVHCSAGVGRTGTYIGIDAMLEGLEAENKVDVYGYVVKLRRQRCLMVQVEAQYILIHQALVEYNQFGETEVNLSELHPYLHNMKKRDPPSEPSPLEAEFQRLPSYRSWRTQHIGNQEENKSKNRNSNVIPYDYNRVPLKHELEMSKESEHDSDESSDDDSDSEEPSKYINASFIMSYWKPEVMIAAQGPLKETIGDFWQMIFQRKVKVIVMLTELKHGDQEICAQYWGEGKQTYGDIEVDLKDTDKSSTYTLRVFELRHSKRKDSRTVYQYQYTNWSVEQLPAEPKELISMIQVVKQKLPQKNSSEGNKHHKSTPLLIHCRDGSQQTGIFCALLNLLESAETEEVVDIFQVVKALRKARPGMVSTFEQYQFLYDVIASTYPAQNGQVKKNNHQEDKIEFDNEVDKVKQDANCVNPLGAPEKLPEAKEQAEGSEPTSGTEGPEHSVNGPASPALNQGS
# [5] = molecular target: T4, Tyrosine-protein phosphatase non-receptor type 1 (Homo sapiens, UniProt P18031); assay: Inhibition of GST-tagged PTP1B (unknown origin) using phospho-EGFR Asp-Ala-Asp-Glu-Tyr[PO3H2]-Leu-Ile-Pro-Gln-Gln-Gly as substrate preincubated for 30 mins before substrate addition measured after 30 mins by phosphatase activity assay; method in brief: as §2
# T4 sequence (P18031 whole entry): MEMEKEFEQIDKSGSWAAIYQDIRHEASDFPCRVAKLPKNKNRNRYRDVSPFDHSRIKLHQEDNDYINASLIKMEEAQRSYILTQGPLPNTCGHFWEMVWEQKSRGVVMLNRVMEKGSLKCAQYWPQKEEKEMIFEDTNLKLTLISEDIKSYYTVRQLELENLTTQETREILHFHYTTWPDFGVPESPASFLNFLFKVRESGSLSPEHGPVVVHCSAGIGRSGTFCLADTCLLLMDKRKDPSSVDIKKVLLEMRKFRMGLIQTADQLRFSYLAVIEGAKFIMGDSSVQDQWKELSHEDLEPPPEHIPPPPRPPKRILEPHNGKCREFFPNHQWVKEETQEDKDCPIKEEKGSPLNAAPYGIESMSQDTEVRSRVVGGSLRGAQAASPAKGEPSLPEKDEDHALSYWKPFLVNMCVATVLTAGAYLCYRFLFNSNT
# [6] = molecular target: Tyrosine-protein phosphatase non-receptor type 6 (Homo sapiens, UniProt P29350); assay: Inhibition of GST-tagged SHP1 PTP domain (unknown origin) using phospho-EGFR Asp-Ala-Asp-Glu-Tyr[PO3H2]-Leu-Ile-Pro-Gln-Gln-Gly as substrate preincubated for 30 mins before substrate addition measured after 30 mins by phosphatase activity assay; method in brief: as §1
# [7] = molecular target: Tyrosine-protein phosphatase non-receptor type 11 (Homo sapiens, UniProt Q06124, E76K); assay: Inhibition of GST-tagged full-length SHP2 E76K mutant (unknown origin) using phospho-EGFR Asp-Ala-Asp-Glu-Tyr[PO3H2]-Leu-Ile-Pro-Gln-Gln-Gly as substrate preincubated for 30 mins before substrate addition measured after 30 mins by phosphatase activity assay
# [8] = molecular target: T5, Tyrosine-protein phosphatase non-receptor type 11 (Homo sapiens, UniProt Q06124); assay: Inhibition of GST-tagged SHP2 PTP domain (unknown origin) using phospho-EGFR Asp-Ala-Asp-Glu-Tyr[PO3H2]-Leu-Ile-Pro-Gln-Gln-Gly as substrate preincubated for 30 mins before substrate addition measured after 30 mins by phosphatase activity assay
# T5 sequence (Q06124 whole entry): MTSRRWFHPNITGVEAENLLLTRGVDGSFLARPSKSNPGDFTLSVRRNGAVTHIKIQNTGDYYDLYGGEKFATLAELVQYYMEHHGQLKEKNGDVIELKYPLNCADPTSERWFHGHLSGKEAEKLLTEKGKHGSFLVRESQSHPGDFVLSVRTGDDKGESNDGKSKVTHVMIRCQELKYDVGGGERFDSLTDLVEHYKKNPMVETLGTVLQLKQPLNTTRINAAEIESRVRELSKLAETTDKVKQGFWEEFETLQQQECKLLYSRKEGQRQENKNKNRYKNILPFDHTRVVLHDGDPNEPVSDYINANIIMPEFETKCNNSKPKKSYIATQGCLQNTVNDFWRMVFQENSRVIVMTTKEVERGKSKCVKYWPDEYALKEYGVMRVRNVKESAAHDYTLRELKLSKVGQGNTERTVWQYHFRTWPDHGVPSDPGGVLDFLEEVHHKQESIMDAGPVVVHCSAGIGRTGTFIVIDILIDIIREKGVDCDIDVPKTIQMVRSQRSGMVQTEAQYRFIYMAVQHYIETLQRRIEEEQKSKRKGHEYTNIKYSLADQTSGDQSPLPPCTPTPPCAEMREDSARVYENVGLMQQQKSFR
# Method in brief: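 GST-SHP2 PTP domain fusion, purified in-house, 0.5 µg per reaction. Buffer 25 mM Tris-HCl pH 7.4, 50 mM NaCl, 5 mM DTT, 2.5 mM EDTA. Inhibitor pre-incubation at room temperature; substrate 0.2 mM final; reaction at 30°C. Free phosphate by Malachite Green, OD620 read after 10 min. IC50 from 6 (or 5) concentrations, three independent experiments.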
# [9] = Growth inhibition of IL3-stimulated mouse BA/F3 cells after 48 hrs by CellTiter 96 assay; format: functional, cell-based; conditions: BaF3, 48 h
# Method in brief: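 Ba/F3 cells seeded 5 × 10^3 per well in RPMI-1640 with 10% FBS and mouse IL-3 (1.0 ng/mL), grown overnight, then exposed to compound or matching DMSO for 48 h. Viable cells counted by tetrazolium-based one-solution proliferation reagent. Triplicates per experiment, three experiments; mean±S.E.M.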
# [10] = molecular target: T5, Tyrosine-protein phosphatase non-receptor type 11; assay: Inhibition of wild type GST-tagged full-length SHP2 (unknown origin) using phospho-EGFR Asp-Ala-Asp-Glu-Tyr[PO3H2]-Leu-Ile-Pro-Gln-Gln-Gly as substrate preincubated for 30 mins before substrate addition measured after 30 mins by phosphatase activity assay
# Method in brief: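 Wild-type full-length SHP2 was purified recombinant and run like the in-house GST-SHP2 assay. It was preincubated with compound 30 min at room temperature in Tris-HCl pH 7.4 buffer with NaCl, DTT and EDTA. Phospho-EGFR peptide was then added to 0.2 mM and incubated 30 min at 30°C, with Malachite Green read-out at OD620. Triplicates from one of three repeat experiments.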
# Sequence of Tyrosine-protein phosphatase non-receptor type 6 (P29350 whole entry, the tested form may be a part): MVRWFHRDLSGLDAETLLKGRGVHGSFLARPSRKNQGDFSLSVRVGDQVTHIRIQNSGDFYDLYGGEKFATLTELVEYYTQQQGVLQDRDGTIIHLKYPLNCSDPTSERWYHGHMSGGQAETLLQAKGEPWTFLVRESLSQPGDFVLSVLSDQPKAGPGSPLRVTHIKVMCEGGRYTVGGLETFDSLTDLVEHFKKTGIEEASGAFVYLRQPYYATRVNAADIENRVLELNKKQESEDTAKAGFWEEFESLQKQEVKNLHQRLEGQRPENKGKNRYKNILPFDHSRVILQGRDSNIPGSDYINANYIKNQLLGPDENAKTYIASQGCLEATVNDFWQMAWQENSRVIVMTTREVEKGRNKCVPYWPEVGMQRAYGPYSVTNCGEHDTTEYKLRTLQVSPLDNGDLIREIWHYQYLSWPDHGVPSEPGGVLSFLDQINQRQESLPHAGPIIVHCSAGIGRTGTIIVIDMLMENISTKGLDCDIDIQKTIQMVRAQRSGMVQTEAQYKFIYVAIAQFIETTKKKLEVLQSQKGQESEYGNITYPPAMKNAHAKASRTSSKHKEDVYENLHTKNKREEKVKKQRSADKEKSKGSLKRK
# Sequence of Tyrosine-protein phosphatase non-receptor type 11 (Homo sapiens, UniProt Q06124, E76K) (Q06124 as listed by the source E76K): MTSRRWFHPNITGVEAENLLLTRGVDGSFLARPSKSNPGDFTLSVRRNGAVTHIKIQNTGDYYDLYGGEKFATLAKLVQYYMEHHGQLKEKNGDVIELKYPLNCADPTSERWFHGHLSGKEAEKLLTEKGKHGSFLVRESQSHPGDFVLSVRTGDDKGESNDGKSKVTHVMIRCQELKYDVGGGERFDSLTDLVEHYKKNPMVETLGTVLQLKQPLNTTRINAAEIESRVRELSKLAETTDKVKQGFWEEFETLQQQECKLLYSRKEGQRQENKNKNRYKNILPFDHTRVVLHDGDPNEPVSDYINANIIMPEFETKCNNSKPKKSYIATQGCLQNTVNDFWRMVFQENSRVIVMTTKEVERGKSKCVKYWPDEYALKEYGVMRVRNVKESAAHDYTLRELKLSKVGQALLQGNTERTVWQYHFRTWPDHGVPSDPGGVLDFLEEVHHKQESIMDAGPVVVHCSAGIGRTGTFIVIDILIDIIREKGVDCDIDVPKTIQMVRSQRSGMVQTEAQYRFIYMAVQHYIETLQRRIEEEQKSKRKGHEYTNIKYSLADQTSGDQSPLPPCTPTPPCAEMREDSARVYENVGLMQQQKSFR
# Sequence of Receptor-type tyrosine-protein phosphatase F (P10586 whole entry): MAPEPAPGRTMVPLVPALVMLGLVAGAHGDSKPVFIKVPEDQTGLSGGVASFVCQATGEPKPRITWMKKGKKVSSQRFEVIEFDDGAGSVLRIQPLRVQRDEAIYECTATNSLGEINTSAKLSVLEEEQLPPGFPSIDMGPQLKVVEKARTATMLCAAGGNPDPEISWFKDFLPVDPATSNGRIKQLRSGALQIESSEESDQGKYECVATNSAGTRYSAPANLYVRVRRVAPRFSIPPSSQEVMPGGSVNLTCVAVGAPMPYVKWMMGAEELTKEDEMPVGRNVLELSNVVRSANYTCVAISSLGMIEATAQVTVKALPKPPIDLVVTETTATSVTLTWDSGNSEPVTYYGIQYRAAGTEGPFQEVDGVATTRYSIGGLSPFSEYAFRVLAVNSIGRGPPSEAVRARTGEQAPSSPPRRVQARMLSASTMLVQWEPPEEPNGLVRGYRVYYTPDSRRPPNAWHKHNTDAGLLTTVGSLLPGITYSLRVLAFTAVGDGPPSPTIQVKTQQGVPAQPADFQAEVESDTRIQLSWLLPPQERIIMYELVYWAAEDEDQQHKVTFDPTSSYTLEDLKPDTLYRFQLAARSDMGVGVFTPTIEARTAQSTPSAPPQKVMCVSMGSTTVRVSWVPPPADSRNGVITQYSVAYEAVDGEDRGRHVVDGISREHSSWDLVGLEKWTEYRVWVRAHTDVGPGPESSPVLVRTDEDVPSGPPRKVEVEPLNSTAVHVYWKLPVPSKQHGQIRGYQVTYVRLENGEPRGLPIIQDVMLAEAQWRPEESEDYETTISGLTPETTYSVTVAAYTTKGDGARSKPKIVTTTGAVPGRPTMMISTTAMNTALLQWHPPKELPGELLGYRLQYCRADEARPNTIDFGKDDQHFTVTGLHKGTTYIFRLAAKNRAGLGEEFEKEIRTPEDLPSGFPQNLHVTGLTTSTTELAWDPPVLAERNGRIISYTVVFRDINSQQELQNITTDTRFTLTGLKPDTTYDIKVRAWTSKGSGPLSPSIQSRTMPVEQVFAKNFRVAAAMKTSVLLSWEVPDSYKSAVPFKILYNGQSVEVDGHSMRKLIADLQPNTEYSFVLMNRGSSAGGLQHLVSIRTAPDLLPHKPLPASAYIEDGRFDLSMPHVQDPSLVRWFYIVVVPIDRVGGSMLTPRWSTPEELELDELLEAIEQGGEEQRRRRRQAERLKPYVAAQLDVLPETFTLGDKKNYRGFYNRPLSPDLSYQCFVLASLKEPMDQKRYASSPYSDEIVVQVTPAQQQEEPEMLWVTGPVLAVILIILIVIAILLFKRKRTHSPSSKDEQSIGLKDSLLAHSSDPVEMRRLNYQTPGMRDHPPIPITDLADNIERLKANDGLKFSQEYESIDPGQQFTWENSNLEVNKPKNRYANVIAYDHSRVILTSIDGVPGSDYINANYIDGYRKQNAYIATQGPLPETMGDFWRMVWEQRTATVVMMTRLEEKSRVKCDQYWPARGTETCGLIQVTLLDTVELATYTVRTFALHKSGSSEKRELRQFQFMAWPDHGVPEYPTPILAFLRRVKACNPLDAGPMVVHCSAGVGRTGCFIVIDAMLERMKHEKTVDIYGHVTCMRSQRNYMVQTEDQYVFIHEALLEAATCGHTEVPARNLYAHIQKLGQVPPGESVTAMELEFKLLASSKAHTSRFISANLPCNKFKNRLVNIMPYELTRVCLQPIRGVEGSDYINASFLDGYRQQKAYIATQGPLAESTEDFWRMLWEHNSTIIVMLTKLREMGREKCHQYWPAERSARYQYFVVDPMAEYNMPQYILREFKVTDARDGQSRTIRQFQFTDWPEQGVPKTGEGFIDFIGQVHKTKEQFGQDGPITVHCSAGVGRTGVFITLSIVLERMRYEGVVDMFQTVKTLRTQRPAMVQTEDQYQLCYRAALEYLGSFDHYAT
Structure (SMILES),pIC50 [1],pIC50 [2],pIC50 [3],pIC50 [4],pIC50 [5],pIC50 [6],pIC50 [7],pIC50 [8],pIC50 [9],pIC50 [10]
C[C@H]1COC2=C1C(=O)C(=O)c1c2ccc2c1CCCC2(C)C [CRYPTOTANSHINONE],4.25,4.23,4.43,4.38,4.47,4.40,4.62,4.65,4.76,4.35
Cc1coc2c1C(=O)C(=O)c1c-2ccc2c1CCCC2(C)C [TANSHINONE IIA],–,–,–,–,–,5.67,–,5.59,–,–
Cc1coc2c1C(=O)C(=O)c1c-2ccc2c(C)cccc12 [TANSHINONE I],–,–,–,–,–,5.71,–,5.59,–,–
Cc1cccc2c3c(ccc12)C1=C(C(=O)C3=O)[C@@H](C)CO1 [DIHYDROTANSHINONE I],–,–,–,–,–,5.44,–,5.40,–,–
